Assay results: ChEMBL document CHEMBL1137375, “Design, synthesis, and biological evaluation of new 1,8-naphthyridin-4(1H)-on-3-carboxamide and quinolin-4(1H)-on-3-carboxamide derivatives as CB2 selective agonists” (J Med Chem, 2006)
Active and inactive are the calls of the source. The rule behind the calls is not given here.

Experiments:
[1] = biological target: Cannabinoid receptor (Mus musculus) (UniProt P47746+P47936); assay: Selectivity for DBA/J2 mouse CB2 receptor over CB1 receptor; assay type: protein assay
Sequence of Cannabinoid receptor (Mus musculus) (P47746 whole entry, looked up): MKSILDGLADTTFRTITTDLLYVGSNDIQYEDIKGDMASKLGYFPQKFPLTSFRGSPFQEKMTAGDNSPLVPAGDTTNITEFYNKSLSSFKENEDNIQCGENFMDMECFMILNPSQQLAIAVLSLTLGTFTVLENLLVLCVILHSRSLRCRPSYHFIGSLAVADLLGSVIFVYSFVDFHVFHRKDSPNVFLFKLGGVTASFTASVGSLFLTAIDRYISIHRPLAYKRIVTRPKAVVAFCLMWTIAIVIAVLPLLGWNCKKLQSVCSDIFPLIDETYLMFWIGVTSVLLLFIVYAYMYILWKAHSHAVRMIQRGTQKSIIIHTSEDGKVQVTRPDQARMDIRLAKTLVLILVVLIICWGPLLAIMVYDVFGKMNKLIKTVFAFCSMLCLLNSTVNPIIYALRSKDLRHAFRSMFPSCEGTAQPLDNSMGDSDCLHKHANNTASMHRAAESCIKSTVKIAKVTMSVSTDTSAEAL
Sequence of Cannabinoid receptor (Mus musculus) (P47936 whole entry, looked up): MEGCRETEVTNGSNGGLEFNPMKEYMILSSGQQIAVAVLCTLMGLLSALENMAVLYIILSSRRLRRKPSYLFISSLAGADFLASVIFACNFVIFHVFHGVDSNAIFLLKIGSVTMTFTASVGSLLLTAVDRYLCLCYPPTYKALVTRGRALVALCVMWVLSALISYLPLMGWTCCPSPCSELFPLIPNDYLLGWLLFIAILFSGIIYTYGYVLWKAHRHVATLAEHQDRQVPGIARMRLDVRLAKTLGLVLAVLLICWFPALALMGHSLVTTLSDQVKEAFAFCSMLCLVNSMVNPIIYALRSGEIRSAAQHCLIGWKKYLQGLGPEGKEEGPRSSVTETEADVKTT

[2] = biological target: Cannabinoid receptor 2 (Homo sapiens) (UniProt P34972); assay: Activity at CB2 receptor assessed as reduction in CD203c expression in activated human basophil; assay type: functional
Sequence of Cannabinoid receptor 2 (Homo sapiens) (P34972 whole entry): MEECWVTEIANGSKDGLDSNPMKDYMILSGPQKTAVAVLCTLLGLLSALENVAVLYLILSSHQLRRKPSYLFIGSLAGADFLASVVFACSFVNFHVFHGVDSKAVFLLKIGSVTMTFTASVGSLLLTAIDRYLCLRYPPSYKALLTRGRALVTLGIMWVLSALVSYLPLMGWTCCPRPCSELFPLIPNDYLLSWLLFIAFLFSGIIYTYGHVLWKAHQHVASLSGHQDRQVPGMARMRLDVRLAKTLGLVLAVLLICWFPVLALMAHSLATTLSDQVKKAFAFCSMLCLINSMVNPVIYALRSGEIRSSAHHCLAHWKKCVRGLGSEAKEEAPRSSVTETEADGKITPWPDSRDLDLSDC
Procedure, shortened: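 Human basophil-rich leukocytes from donor blood buffy coats via Ficoll-Paque. Cells pretreated with compound 1 nM to 1 µM for 30 min at 37 °C, then stimulated with anti-IgE 1 µg/mL for 30 min at 37 °C. CD203c (PE) read by flow cytometry on IgE-FITC-gated basophils. Antagonist check: SR 144528 or AM251 100 nM preincubated 30 min. Six experiments in triplicate.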

[3] = biological target: Cannabinoid receptor 2 (Mus musculus, UniProt P47936); assay: Displacement of [3H]CP-55940 from CB2 receptor in DBA/J2 mouse spleen
Sequence of Cannabinoid receptor 2 (P47936 whole entry): as the sequence (P47936 whole entry, looked up) above
Procedure, shortened: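 Membranes (40-60 µg protein) from mouse brain minus cerebellum (CB1) or spleen (CB2), incubated 1 h at 30 °C with 0.5 nM [3H]CP-55,940 in TME buffer (pH 7.4) with 5 mg/mL BSA. GF/C filtration, scintillation counting. IC50 by nonlinear fit, converted to Ki by Cheng-Prusoff; at least three membrane preparations.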

[4] = biological target: T1, Cannabinoid receptor 1 (Mus musculus, UniProt P47746); assay: Displacement of [3H]CP-55940 from CB1 receptor in DBA/J2 mouse brain; assay type: tissue-based
T1 sequence (P47746 whole entry): as the sequence (P47746 whole entry, looked up) above

[5] = biological target: Cannabinoid receptor 1 (Mus musculus) (UniProt P47746); assay: Activity at CB1 receptor assessed as stimulation of [35S]GTP-gamma-S binding in DBA/J2 mouse brain relative to control; assay type: functional
Sequence of Cannabinoid receptor 1 (Mus musculus) (P47746 whole entry): as the sequence (P47746 whole entry, looked up) above
Procedure, shortened: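 Mouse brain (minus cerebellum) P2 membranes, 5-10 µg protein, incubated 60 min at 30 °C in 50 mM Tris-HCl, 3 mM MgCl2, 0.2 mM EGTA, 100 mM NaCl, pH 7.4, 0.1% BSA, with 0.05 nM [35S]GTPγS, 30 µM GDP, compound 1-5000 nM. Filtration, scintillation counting. Nonspecific binding with 10 µM GTPγS. Stimulation as % above basal. EC50/Emax by nonlinear regression; at least four experiments in duplicate.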

[6] = biological target: Cannabinoid receptor 1 (Mus musculus) (UniProt P47746); assay: (§1) Activity at CB1 receptor assessed as stimulation of [35S]GTP-gamma-S binding in DBA/J2 mouse brain; assay type: functional; settings: filed as agonist
[7] = biological target: T1, Cannabinoid receptor 1; assay: as §1; assay type: functional

| Structure (SMILES) | Ratio Ki [1] | Activity [2] | Ki [3] | Ki [4] | Emax [5] | Activity [6] | EC50 [7] |
| --- | --- | --- | --- | --- | --- | --- | --- |
| Cc1ccc2c(=O)c(C(=O)NC3CCCC3)cn(CCN3CCOCC3)c2n1 | > 20 | Active | 0.05 µM | > 1 µM |  |  |  |
| O=C(NC1CCCCC1)c1cn(Cc2ccccc2)c2nc(Cl)ccc2c1=O | 19 |  | 0.0246 µM | 0.464 µM |  |  |  |
| Cc1ccc2c(=O)c(C(=O)NC3CCCCC3)cn(CCN3CCN(c4ccccc4)CC3)c2n1 |  |  | > 1 µM | > 1 µM |  |  |  |
| Cc1ccc2c(n1)N(Cc1ccccc1F)CC(C(=O)NC1CCCCC1)C2O (stereo not given) |  |  | > 1 µM | > 1 µM |  |  |  |
| O=C(NC1CCCCC1)c1cn(Cc2ccc(F)cc2)c2nc(Cl)ccc2c1=O | 23 |  | 0.0214 µM | 0.495 µM |  |  |  |
| COc1ccc(Cn2cc(C(=O)NC3CCCCC3)c(=O)c3ccc(C)nc32)cc1 | > 28 |  | 0.0358 µM | > 1 µM |  |  |  |
| Cc1ccc2c(n1)N(Cc1ccccc1)CC(C(=O)NC1CCCCC1)C2O (stereo not given) |  |  | > 1 µM | > 1 µM |  |  |  |
| O=C(NC1CCCCC1)c1cn(CCN2CCOCC2)c2cc(Cl)ccc2c1=O | > 303 |  | 0.0033 µM | > 1 µM |  |  |  |
| O=C(NC1CCCCC1)c1cn(Cc2ccccc2)c2ncccc2c1=O | > 21 |  | 0.0486 µM | > 1 µM |  |  |  |
| Cc1ccc2c(=O)c(C(=O)NC3CCC(C)CC3)cn(Cc3ccccc3F)c2n1 (stereo not given) | 4 |  | 0.0084 µM | 0.0375 µM | 161% | Agonist | 0.138 µM |
| Cc1ccc2c(=O)c(C(=O)NC3CCCCC3)cn(Cc3ccccc3)c2n1 | 13 |  | 0.01 µM | 0.127 µM |  |  |  |
| Cc1ccc2c(=O)c(C(=O)NC3CCCCCC3)cn(Cc3ccccc3)c2n1 | 28 |  | 0.0051 µM | 0.143 µM |  |  |  |
| Cc1ccc2c(=O)c(C(=O)NC3CCCCCC3)cn(Cc3ccccc3F)c2n1 | 11 |  | 0.0134 µM | 0.149 µM |  |  |  |
| O=C(NC1CCCCC1)c1cn(Cc2ccccc2F)c2nc(Cl)ccc2c1=O |  |  | 0.0181 µM |  |  |  |  |
| O=C(NC1CCCCC1)c1cn(Cc2ccc(F)cc2)c2ncccc2c1=O | 29 |  | 0.013 µM | 0.384 µM |  |  |  |
| CCCC(C)(C)c1ccc2c(c1)OC(C)(C)[C@@H]1CC=C(C)C[C@@H]21 | 7 |  | 0.065 µM | 0.458 µM |  |  |  |
| Cc1ccc2c(n1)N(CCN1CCOCC1)CC(C(=O)NC1CCC(C)CC1)C2O (stereo not given) |  |  | > 1 µM | > 1 µM |  |  |  |
| Cc1ccc2c(=O)c(C(=O)NC3CCCCCC3)cn(Cc3ccc(F)cc3)c2n1 | 4.3 |  | 0.001 µM | 0.0043 µM |  |  |  |
| CC1CCC(NC(=O)c2cn(CCN3CCOCC3)c3nc(Cl)ccc3c2=O)CC1 (stereo not given) | > 25 |  | 0.0405 µM | > 1 µM |  |  |  |
| Cc1ccc2c(=O)c(C(=O)NC3CCC(C)CC3)cn(Cc3ccc(F)cc3)c2n1 (stereo not given) | 6 |  | 0.0014 µM | 0.0087 µM | 172% | Agonist | 0.027 µM |
| Cc1c(C(=O)c2cccc3ccccc23)c2cccc3c2n1[C@H](CN1CCOCC1)CO3 |  |  |  |  | 187% |  |  |
| Cc1ccc2c(=O)c(C(=O)NC3CCCCC3)cn(CCc3ccccc3)c2n1 | > 62 |  | 0.0163 µM | > 1 µM |  |  |  |
| CCCCC/C=C\C/C=C\C/C=C\C/C=C\CCCC(=O)NCCCl | 0.03 |  | 0.121 µM | 0.0039 µM |  |  |  |
| O=C(NC1CCCCC1)c1cn(CCN2CCOCC2)c2ncccc2c1=O | > 15 |  | 0.0672 µM | > 1 µM |  |  |  |
| O=C(NC1CCCCC1)c1cn(Cc2ccccc2)c2ccccc2c1=O | > 210 | Active | 0.0048 µM | > 1 µM |  |  |  |
